Experimental data gathered from unrelated publications.
Compare with care: the assays were run in different laboratories.
Target: Serine/threonine-protein kinase 38-like (STK38L, Homo sapiens, UniProt Q9Y2H1)

C[C@@H]1CCN(c2nccc(-c3cnn4ncccc34)n2)C1
remaining binding (binding; 1 µM): 100%

C=CC(=O)N1CCC(C(=O)NCC(=O)N2CCN(c3nc(-c4cnc(N)nc4C(F)F)nc(N4CCOCC4)n3)CC2)CC1
remaining binding (binding; competition with immobilised ligand; 1 µM): 97%

CNC(=O)[C@@H]1CC[C@@H](n2c(-c3ccc4cnccc4c3)nc3ccc(C(=O)NCc4cccc(C(N)=O)c4)cc32)C1
remaining binding (binding; competition with immobilised ligand; 1 µM): 100%

CCN1CCN(Cc2ccc(C(=O)Nc3ccc(C)c(Oc4ccc5c(c4)CC(=O)N5)c3)cc2C(F)(F)F)CC1
remaining binding (binding; competition with immobilised ligand; 1 µM): 100%

FC(F)(F)Oc1cccc(-c2cnc3ccc(-c4ccncc4)nn23)c1
remaining binding (cell-free assay; competition with immobilised ligand; 5 µM): 89%

CC1=C(C#N)[C@@H](c2ccc3[nH]nc(C)c3c2)C(C#N)=C(c2ccc(Cl)cc2)N1
remaining binding (binding; competition with immobilised ligand; 1 µM): 100%

Cc1cnn2ncc(-c3ccnc(N(C)C)n3)c2c1
remaining binding (binding; 1 µM): 100%

O=C(c1ccc(Nc2ncc(Cl)c(-c3ccc(Cl)s3)n2)cc1)N1CCC(N2CCCC2)CC1
remaining binding (binding; competition with immobilised ligand; 1 µM): 84%

COc1cccc(CNC(=O)c2nc3scc(COCc4ccc(C(=O)O)cc4)c3c(=O)[nH]2)c1
remaining binding (cell-free assay; competition with immobilised ligand; 1 µM): 87.7%

c1cnn2ncc(-c3ccnc(N4CCC45COC5)n3)c2c1
remaining binding (binding; 1 µM): 78%

CC(C)(O)c1cncc(-c2nc3ccc(F)cc3n2C2CC2)c1
remaining binding (cell-free assay; competition with immobilised ligand; 1 µM): 100%

Cc1cnc(Nc2ccc(C(=O)N3CCC(N4CCCC4)CC3)cc2)nc1-c1cc2ccccc2s1
remaining binding (binding; competition with immobilised ligand; 1 µM): 100%

N[C@H]1CCN(c2nccc(-c3cnn4ncccc34)n2)C1
remaining binding (binding; 1 µM): 100%

Cc1cc(NC(=O)c2cccc(S(F)(F)(F)(F)F)c2)cc(-n2ccn3nc(-c4cccnc4)cc23)c1
remaining binding (cell-free assay; competition with immobilised ligand; 1 µM): 100%

O=C(NCC1CCOCC1)c1n[nH]cc1NC(=O)c1c(F)cccc1F
remaining binding (binding; competition with immobilised ligand; 1 µM): 87%

F[C@@H]1CCN(c2nccc(-c3cnn4ncccc34)n2)C1
remaining binding (binding; 1 µM): 100%

CNC(=O)Nc1ccc2c(c1)[C@@]1(CC2)OC(=O)N(CC(=O)N(Cc2ccc(F)cc2)[C@@H](C)C(F)(F)F)C1=O
remaining binding (binding; competition with immobilised ligand; 1 µM): 67%

O=C(NCCCN1CCOCC1)c1ccc(Nc2ncc(Cl)c(-c3ccc(Cl)s3)n2)cc1
remaining binding (binding; competition with immobilised ligand; 1 µM): 82%

COc1ccc2cc(OCC3(C(=O)O)CN(C(=O)c4ccc(F)cc4)C3)ccc2c1
remaining binding (binding; competition with immobilised ligand; 1 µM): 86%

CN(c1nccc(-c2cnn3ncccc23)n1)C1CC1
remaining binding (binding; 1 µM): 100%

O=S(=O)(NC1CCC(c2cc(F)ccc2F)(S(=O)(=O)c2ccc(Cl)cc2)CC1)C(F)(F)F (stereo not shown)
remaining binding (binding; competition with immobilised ligand; 1 µM): 75%

COc1ncc2cc3ccccc3nc2c1C#N
remaining binding (binding; competition with immobilised ligand; 5 µM): 87%
